Screening data: PubChem, several laboratories
H9c2 protect: myocardial damage modulation in H9c2 cells | actives 0.63% (n = 360,000) | AID 588492 | protection from H2O2 cell death, % at 20 µM | H9c2 cardiomyocytes, H2O2 injury protection, ATPLite, 2 h;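 active = compounds giving at least 50% protection of heart cells from peroxide-induced death in the single-dose screen, raw or plate-pattern-corrected value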;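 also: 0% = DMSO wells with peroxide and 100% = DMSO wells without peroxide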
DAGLB inh: diacylglycerol lipase beta (human) inhibition; HEK293T DAGLB membrane lysate, EnzChek fluorogenic substrate; inhibition, % at 5.17 µM; actives 0.059% (n = 340,000); in the data active = inhibition above about 34%;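 also: 0% = enzyme with vehicle and 100% = wells lacking enzyme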
Tn7 DDE FP: DD(E)-Tn7 binding inhibition, primary FP screen; P02675; FP displacement of FITC-Tn7 peptide from fibrin DD(E); 0% = median of compound wells per plate; inhibition, % at 8.3 µM; actives 0.13% (n = 370,000); AID 720508;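 active = inhibition above the mean of compounds falling within the control limits plus 3 SD of them, cut at about 14% in these data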;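 also: 0% = plate median of compound wells and 100% = 10 µM Aha-Tn7 peptide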
Target sequence (P02675 whole entry, looked up): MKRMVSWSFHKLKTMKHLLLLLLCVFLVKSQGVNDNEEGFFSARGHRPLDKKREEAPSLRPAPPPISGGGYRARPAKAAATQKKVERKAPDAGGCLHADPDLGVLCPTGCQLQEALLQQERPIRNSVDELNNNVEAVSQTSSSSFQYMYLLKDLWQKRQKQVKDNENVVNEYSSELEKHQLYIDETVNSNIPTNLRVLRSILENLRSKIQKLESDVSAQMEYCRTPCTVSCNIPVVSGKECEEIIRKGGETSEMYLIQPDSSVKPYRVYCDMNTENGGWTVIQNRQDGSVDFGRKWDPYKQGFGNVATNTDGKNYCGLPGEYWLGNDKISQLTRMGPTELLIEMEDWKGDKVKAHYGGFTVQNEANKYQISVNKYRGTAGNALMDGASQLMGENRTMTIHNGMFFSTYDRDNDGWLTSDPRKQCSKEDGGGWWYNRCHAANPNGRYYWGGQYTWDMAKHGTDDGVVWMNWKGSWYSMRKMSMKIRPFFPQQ
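system = human fibrin DD(E) protein | quantity = DD(E) 2 µM final | medium = Tris/NaCl/CaCl2 buffer, pH 7.8 | also added = labelled Tn7 tracer, 0.1 µM | compound dosing = single point at 8.3 µM | timing = compound with protein 10 min, then 3 h after probe, room temperature | signal = FP measurement | benchmarks = Aha-Tn7 high control | repeats = one replicate per compound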
TAG inh: reduces triacylglycerol accumulation in H9c2 cells. Nile Red lipid (TAG) fluorescence; cells loaded with 200 µM oleic acid. inhibition, % at 12.5 µM. actives 0.66% (n = 230,000);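 active = pattern-corrected inhibition of lipid staining of at least 50% with the nuclear-stain viability signal not falling by more than 50%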;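 also: 0% = DMSO wells and 100% = triacsin C control wells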
Tn6 DDE FP: DD(E)-Tn6 binding inhibition, primary FP screen. actives 0.21% (n = 370,000). inhibition, % at 8.3 µM. Fibrin DD(E) TRITC-Tn6 fluorescence polarization displacement;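 active = inhibition above a per-campaign cutoff: mean of compounds within control limits plus 3 SD, cut at about 15% in these data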;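 also: 0% = median of all compound wells on the plate and 100% = blocking peptide control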
MT1-MMP act inh: MT1-MMP (human) activation inhibition | HT1080 RFP-PRO-GFP cells, GFP/RFP ratio fluorescence, overnight; percent of plate control window, DMSO zero | actives 0.061% (n = 360,000) | AID 651647 | GFP/RFP ratio change, % at 20 µM | P50281;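 active = GFP/RFP ratio change of at least 30% with cell ATP level not reduced by more than half and red fluorescence within 50% of control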
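Material: RFP-PRO-GFP reporter HT1080 cells. Dosing: single-point 20 µM compound, 1% DMSO. Controls: DMSO and RFP-L50D-GFP cell wells. Timing: cells overnight before dosing, compound overnight, 37 °C, 5% CO2. Measure: GFP/RFP fluorescence ratio.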
Active calls of the source: *; · = no result shown. The list is not random: actives were taken first. Their share in the collection is about 1.4%.

SMILES | H9c2 protect | DAGLB inh | Tn7 DDE FP | TAG inh | Tn6 DDE FP | MT1-MMP act inh
O=C(N[C@H](Cc1ccccc1)C(=O)NC1CCCCC1)[C@H]1O[C@@H](n2ccc(=O)[nH]c2=O)[C@H](O)[C@@H]1O | · | · | 1.0 | · | -1.7 | ·
COC(=O)[C@]12C[C@H](CC(=O)NCc3ccc(OC)c(OC)c3)C(=O)N(Cc3ccc4c(c3)OCO4)C1=C[C@H](C(C)(C)C)O[C@@H]2C | · | · | 3.2 | · | -0.2 | ·
COc1cc(C(=O)NC2CCN(C)CC2)ccc1Nc1ncc2c(n1)N(C1CCCCC1)CCC(=O)N2C | -5.7 | -1.4 | -6.8 | 96.0* | -4.2 | 28.6
Cc1[nH]c2ccccc2c1/C=N/Nc1nc(Nc2ccccc2)nc(N2CCOCC2)n1 | 59.5* | -0.2 | -4.5 | 150.3 | -6.1 | 11.7
CS/C(=N\S(=O)(=O)c1ccccc1)c1ccccc1 | 55.9* | 1.2 | -0.9 | · | 2.5 | 2.0
COc1cc2oc3ccc(C#Cc4ccc(N)cc4)cc3c(=O)c2cc1OC | 56.8* | 2.1 | 4.8 | 25.5 | -12.5 | 2.8
CCc1cccc(OCCn2nc(C(=O)O)c3ccccc3c2=O)c1 | 44.2 | -3.1 | -4.0 | -5.4 | -4.2 | 5.0
COc1ccc(CNC(=O)COC(=O)CCc2nc3ccccc3c(=O)[nH]2)cc1 | 47.8 | -3.6 | 8.1 | -2.1 | -5.5 | -5.3
COc1nnc(-c2ccc(C)c(S(=O)(=O)NCCO)c2)c2ccccc12 | 62.2* | 0.4 | 2.4 | · | -1.0 | 3.4
CC(=O)n1cc(N(C(=O)CCl)c2ccc(Cl)cc2)c2ccccc21 | -8.7 | · | · | 67.0* | · | -11.0
Cc1c(O)c(CN2CCCCC2)cc2c3c(c(=O)oc12)CCC3 | 5.8 | -2.2 | -0.8 | · | -4.5 | 2.8
N#Cc1ccccc1NCCCN1CCC(C(O)(c2ccccc2)c2ccccc2)CC1 | · | · | -2.7 | · | -6.8 | ·
CN(C#N)c1nc(N2CCOCC2)nc(N2CCOCC2)n1 | 5.5 | 3.8 | 2.7 | 16.5 | -0.3 | 4.4
CCOC(=O)C1=C(COC(=O)/C=C/c2ccc(F)cc2)NC(=O)NC1C (centres undefined) | 45.2* | -2.7 | 12.2 | 18.8 | 3.0 | 3.1
CC(C)N1CCc2c(sc(NC(=O)C(F)(F)F)c2-c2nc3ccccc3s2)C1 | · | · | 2.2 | · | 2.6 | ·
O=C(Oc1ccc2c(-c3ccccc3)cc(=O)oc2c1)C1CCCCC1 | 87.6* | -17.1 | 5.0 | 13.8 | -7.5 | -5.9
C/C(=N\NC(=O)CN(c1ccccc1)S(C)(=O)=O)c1ccccc1O | 59.2* | 3.0 | 2.8 | -1.6 | 1.5 | 2.9
CC(C)[C@@H]1C(=O)N[C@H](Cc2cn(S(=O)(=O)c3ccccc3)c3ccccc23)C(=O)N1C | · | · | 3.1 | · | 4.6 | ·
COc1ccc(C(=O)Nc2cccc(/C(C)=N\NC(=O)c3ccoc3C)c2)cc1OC | 18.8 | 1.1 | -6.8 | -6.3 | -6.7 | 6.3
COC(=O)[C@]12C[C@H](CC(=O)NCCc3ccccc3OC)C(=O)N(Cc3ccc4c(c3)OCO4)C1=C[C@H](C(C)C)O[C@@H]2C1CC1 | · | · | 1.4 | · | -5.1 | ·
O=c1[nH]c(SCc2n[nH]c(=S)n2-c2ccccc2)nc2sc3c(c12)CCC3 | 61.9* | 3.3 | 2.0 | · | 2.9 | 5.2
COc1ccc2nc(-c3ccccc3)cc(C(=O)N3CCC3)c2c1 | 4.8 | 0.9 | 6.5 | 6.2 | -4.7 | 3.5
COc1ccc(CNC(=O)C(c2cccs2)N(Cc2ccco2)C(=O)Cc2cccs2)cc1 (centres undefined) | 63.1* | -3.3 | -6.4 | 7.3 | -14.4 | -8.5
CN1C(=O)CSc2ccc(NC(=O)Nc3ccccn3)cc21 | 59.2* | 2.4 | -4.1 | · | 3.7 | -4.8
O=C(C1CCCN1S(=O)(=O)c1ccc(F)cc1)N1CCc2ccccc2C1 (centres undefined) | · | · | 0.3 | · | -3.4 | ·
CCOC(=O)Nc1ccc(NCc2ccc(F)cc2)nc1N | -23.8 | -6.5 | 22.8* | -21.9 | 12.7 | -10.3
Cc1nn(-c2ccccc2)c(Cl)c1C(=O)NNC(=O)c1ccccc1O | 57.3* | 1.1 | -4.2 | -19.8 | -0.9 | 7.4
COc1ccc(-c2cc(=O)c3c(O)c(OC)c(O)cc3o2)cc1 | -14.3 | 1.5 | 2.3 | · | 0.4 | 8.7
